The record followed here is ChEMBL document CHEMBL3414422, “Synthesis of new steroidal inhibitors of P-glycoprotein-mediated multidrug resistance and biological evaluation on K562/R7 erythroleukemia cells” (J Med Chem, 2015).

The nature of series [1]: Intrinsic cytotoxicity against human K562 cells assessed as cell survival […] by MTT assay. In kind it is cell-based. As to conditions: read-out: Survival. Background: Formazan colour is commonly taken as a measure of viable cells.
For another series, the system named is K562/R7. Put plainly: Inhibition of p-gp (unknown origin) in doxorubicin-resistant human K562/R7 cells assessed as increase in daunorubicin accumulation measured as fluorescence ratio at 10 uM incubated for 1 hr with 10 uM daunorubicin by flow cytometry relative to control. In kind it is cell-based. The essentials:
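Resistant K562/R7 cells ([…]) incubated 1 h at 37 °C in RPMI 1640 with daunorubicin 10 µM, with or without steroid at 10 µM; intracellular fluorescence read by flow cytometry. Accumulation index = daunorubicin fluorescence ratio with/without modulator. Cyclosporin A as positive control. Duplicates, at least three separate experiments.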
(In general: In flow cytometry, cells or beads pass a laser one at a time.)

`COCCCC(C)[C@H]1CC[C@H]2[C@@H]3[C@H](O[C@H]4CCCCO4)C[C@@H]4CC(=O)CC[C@]4(C)[C@H]3C[C@H](OC(=O)c3ccccc3)[C@]12C` (some centres undefined): in series [1], the viability turned out to be 56.3%. The Ratio in the series with K562/R7 stood at 3.1.

`CC(=O)[C@H]1CC[C@H]2[C@@H]3CC[C@@H]4CC(=O)CC[C@]4(C)[C@H]3[C@H](O[C@H]3CCCCO3)C[C@]12C`: the Ratio with K562/R7 was found to be 2.5.

`CC(=O)[C@@]1(O[C@H]2CCCCO2)CC[C@H]2[C@@H]3CCC4=CC(=O)CC[C@]4(C)[C@H]3CC[C@@]21C`: the Ratio in the series with K562/R7 is 2.8.

`CC(=O)[C@H]1CC[C@H]2[C@@H]3CC[C@@H]4CC(=O)CC[C@]4(C)[C@H]3CC[C@]12C`: the Ratio with K562/R7 is 1.2.

Regarding `COCO[C@@H]1C[C@@H]2CC(=O)CC[C@]2(C)[C@H]2C[C@H](OC(=O)c3ccccc3)[C@]3(C)[C@@H](C(C)CCC(=O)OC)CC[C@H]3[C@H]12` (some centres undefined), the viability in series [1] was 43.5%. Besides, the Ratio in the series on K562/R7 is 3.8.

Turning to `CC(=O)[C@H]1CC[C@H]2[C@H]3[C@H]([C@H](O[C@@H]4CCCCO4)C[C@]12C)[C@@]1(C)CCC(=O)C[C@@H]1C[C@H]3OC(=O)c1ccccc1`, the viability in series [1] is 77.8%. In addition, in the series on K562/R7, the Ratio is 2.4.

Consider `COC(=O)CCC(C)[C@H]1CC[C@H]2[C@@H]3[C@H](O)C[C@@H]4CC(=O)CC[C@]4(C)[C@H]3C[C@H](O)[C@]12C` (some centres undefined), for which, in the series on K562/R7, the Ratio came out at 1.5.

Regarding `COC(=O)CCC(C)[C@H]1CC[C@H]2[C@@H]3[C@H](OC(=O)c4ccccc4)C[C@@H]4CC(=O)CC[C@]4(C)[C@H]3C[C@H](O[C@@H]3CCCCO3)[C@]12C` (some centres undefined), the viability in series [1] worked out at 56.4%. For the same compound, the Ratio with K562/R7 came out at 2.1.

As for `COCCCC(C)[C@H]1CC[C@H]2[C@@H]3[C@H](O[C@@H]4CCCCO4)C[C@@H]4CC(=O)CC[C@]4(C)[C@H]3C[C@H](OC(=O)c3ccccc3)[C@]12C` (some centres undefined), the viability in series [1] came out at 51%. In the series with K562/R7, the Ratio came to 3.4.

Consider `COC(=O)CCC(C)[C@H]1CC[C@H]2[C@@H]3[C@H](OC4CCCCO4)C[C@@H]4CC(=O)CC[C@]4(C)[C@H]3C[C@H](OC3CCCCO3)[C@]12C` (mixture of isomers), for which the viability in series [1] is 63.2%. Moreover, the Ratio in the series with K562/R7 stood at 3.5.

Regarding `COCO[C@H]1C[C@H]2[C@@H]([C@H](OC(=O)c3ccccc3)C[C@@H]3CC(=O)CC[C@@]32C)[C@@H]2CC[C@H](C(C)CCC(=O)OC)[C@@]12C` (some centres undefined), in series [1], the viability was 49.7%. Besides, the Ratio in the series with K562/R7 amounted to 2.9.

For `CC(=O)[C@@]1(O[C@@H]2CCCCO2)CC[C@H]2[C@@H]3CC[C@@H]4CC(=O)CC[C@]4(C)[C@H]3[C@H](O[C@H]3CCCCO3)C[C@@]21C`, the viability in series [1] worked out at 67.9%. In addition, in the series with K562/R7, the Ratio was found to be 2.5.

Take `CC(=O)[C@H]1CC[C@H]2[C@@H]3CCC4=CC(=O)CC[C@]4(C)[C@H]3[C@H](O)C[C@]12C`: the Ratio with K562/R7 worked out at 1.

`CC(=O)[C@H]1CC[C@H]2[C@H]3[C@H]([C@H](O[C@H]4CCCCO4)C[C@]12C)[C@@]1(C)CCC(=O)C[C@H]1C[C@H]3OC1CCCCO1` (mixture of isomers): the viability in series [1] came to 84.4%. In addition, the Ratio with K562/R7 amounted to 2.5.

As for `COCO[C@H]1C[C@H]2[C@@H]([C@H](O)C[C@@H]3CC(=O)CC[C@@]32C)[C@@H]2CC[C@H](C(C)CCC(=O)OC)[C@@]12C` (some centres undefined), the viability in series [1] stood at 84.7%. Besides, the Ratio in the series with K562/R7 was found to be 2.1.

For the compound `CC(=O)[C@H]1CC[C@H]2[C@H]3[C@H]([C@H](O)C[C@]12C)[C@@]1(C)CCC(=O)C[C@H]1C[C@H]3OC(=O)c1ccccc1`, the viability in series [1] stood at 92.9%. Also, the Ratio in the series on K562/R7 was determined as 1.4.

As to `CC(=O)[C@H]1CC[C@H]2[C@@H]3CC[C@@H]4CC(=O)CC[C@]4(C)[C@H]3[C@H](O[C@@H]3CCCCO3)C[C@]12C`, the Ratio in the series on K562/R7 came to 2.5.

With `CC(=O)[C@@]1(O)CC[C@H]2[C@@H]3CC[C@@H]4CC(=O)CC[C@]4(C)[C@H]3CC[C@@]21C`, in the series with K562/R7, the Ratio is 1.1.

On to `CC(=O)[C@H]1CC[C@H]2[C@H]3[C@H]([C@H](O[C@@H]4CCCCO4)C[C@]12C)[C@@]1(C)CCC(=O)C[C@H]1C[C@H]3OC(=O)c1ccccc1`, for which the viability in series [1] is 80.8%. For the same compound, in the series with K562/R7, the Ratio came to 2.9.

For the compound `CC(=O)[C@H]1CC[C@H]2[C@@H]3CC[C@@H]4CC(=O)CC[C@]4(C)[C@H]3[C@H](O)C[C@]12C`, the Ratio in the series with K562/R7 stood at 1.

Consider `CC(=O)[C@H]1CC[C@H]2[C@@H]3[C@H](OC(=O)c4ccccc4)C[C@@H]4CC(=O)CC[C@]4(C)[C@H]3CC[C@]12C`, for which the Ratio in the series with K562/R7 was 2.2.

On to `CC(=O)[C@@]1(O[C@H]2CCCCO2)CC[C@H]2[C@@H]3CC[C@@H]4CC(=O)CC[C@]4(C)[C@H]3CC[C@@]21C`, for which the Ratio with K562/R7 turned out to be 2.4.

As for `CC(=O)[C@H]1CC[C@H]2[C@@H]3CCC4=CC(=O)CC[C@]4(C)[C@H]3CC[C@]12C` [PROGESTERONE], in series [1], the viability amounted to 81.6%. In addition, in the series on K562/R7, the Ratio is 1.2.

Regarding `COCCCC(C)[C@H]1CC[C@H]2[C@@H]3[C@H](OC(=O)c4ccccc4)C[C@@H]4CC(=O)CC[C@]4(C)[C@H]3C[C@H](OC(=O)c3ccccc3)[C@]12C` (some centres undefined), the viability in series [1] came to 50.7%. Besides, the Ratio in the series with K562/R7 was determined as 1.7.

Regarding `CC(=O)[C@H]1CC[C@H]2[C@H]3[C@H]([C@H](OC(=O)c4ccccc4)C[C@]12C)[C@@]1(C)CCC(=O)C[C@H]1C[C@H]3O[C@@H]1CCCCO1`, the viability in series [1] was 61.5%. Further, the Ratio in the series with K562/R7 turned out to be 2.8.

Consider `CC(=O)[C@H]1CC[C@H]2[C@H]3[C@H]([C@H](OC(=O)c4ccccc4)C[C@]12C)[C@@]1(C)CCC(=O)C[C@H]1C[C@H]3O[C@H]1CCCCO1`, for which, in series [1], the viability is 70.5%. In addition, the Ratio with K562/R7 stood at 2.6.

For the compound `CC(=O)[C@H]1CC[C@H]2[C@H]3[C@H]([C@H](OC(=O)c4ccccc4)C[C@]12C)[C@@]1(C)CCC(=O)C[C@H]1C[C@H]3O`, the viability in series [1] was found to be 81.1%. Besides, in the series on K562/R7, the Ratio worked out at 2.3.

Take `C[C@]12CC[C@H]3[C@@H](CCC4=CC(=O)CC[C@@]43C)[C@@H]1CC[C@@H]2C(=O)COC1CCCCO1` (mixture of isomers): the Ratio in the series with K562/R7 came out at 1.6.

For `CC(=O)[C@H]1CC[C@H]2[C@@H]3CCC4=CC(=O)CC[C@]4(C)[C@H]3[C@H](O[C@H]3CCCCO3)C[C@]12C`, the Ratio in the series on K562/R7 was found to be 2.4.

On to `COCCCC(C)[C@H]1CC[C@H]2[C@@H]3[C@H](OC(=O)c4ccccc4)C[C@@H]4CC(=O)CC[C@]4(C)[C@H]3C[C@H](O[C@H]3CCCCO3)[C@]12C` (some centres undefined), for which the viability in series [1] is 75.8%. Besides, in the series on K562/R7, the Ratio came out at 2.2.

Turning to `CC(=O)[C@H]1CC[C@H]2[C@H]3[C@H]([C@H](OC(=O)c4ccccc4)C[C@]12C)[C@@]1(C)CCC(=O)C[C@@H]1C[C@H]3OC(=O)c1ccccc1`, in series [1], the viability came out at 71.1%. Further, the Ratio in the series with K562/R7 worked out at 2.5.

As for `CC(=O)[C@H]1CC[C@H]2[C@H]3[C@H]([C@H](O[C@@H]4CCCCO4)C[C@]12C)[C@@]1(C)CCC(=O)C[C@H]1C[C@H]3OC1CCCCO1` (mixture of isomers), the viability in series [1] was found to be 86.7%. Moreover, in the series on K562/R7, the Ratio came to 2.6.

`CC(=O)[C@H]1CC[C@H]2[C@H]3[C@H]([C@H](OC(=O)c4ccccc4)C[C@]12C)[C@@]1(C)CCC(=O)C[C@H]1C[C@H]3OC(=O)c1ccccc1`: the viability in series [1] was found to be 66.4%. In addition, the Ratio in the series with K562/R7 was 2.5.

As to `COC(=O)CCC(C)[C@H]1CC[C@H]2[C@@H]3[C@H](OC4=CCOCC4)C[C@@H]4CC(=O)CC[C@]4(C)[C@H]3C[C@H](OC3=CCOCC3)[C@]12C` (some centres undefined), the viability in series [1] stood at 76.3%. Besides, in the series on K562/R7, the Ratio came out at 3.7.

For `COc1ccc(CCN(C)CCCC(C#N)(c2ccc(OC)c(OC)c2)C(C)C)cc1OC` (centres undefined), the viability in series [1] was found to be 93.3%.

As for `COC(=O)CCC(C)[C@H]1CC[C@H]2[C@@H]3[C@H](OC(=O)c4ccccc4)C[C@@H]4CC(=O)CC[C@]4(C)[C@H]3C[C@H](O[C@H]3CCCCO3)[C@]12C` (some centres undefined), the viability in series [1] turned out to be 53.5%. Further, the Ratio in the series on K562/R7 stood at 2.7.

For the compound `CC(=O)[C@@]1(O)CC[C@H]2[C@@H]3CC[C@@H]4CC(=O)CC[C@]4(C)[C@H]3[C@H](O)C[C@@]21C`, the Ratio in the series on K562/R7 was 1.

For the compound `COC(=O)CCC(C)[C@H]1CC[C@H]2[C@@H]3[C@H](O[C@H]4CCCCO4)C[C@@H]4CC(=O)CC[C@]4(C)[C@H]3C[C@H](OC(=O)c3ccccc3)[C@]12C` (some centres undefined), the viability in series [1] is 44.6%. Besides, the Ratio with K562/R7 came to 3.3.

Regarding `CC(=O)[C@@]1(O)CC[C@H]2[C@@H]3CCC4=CC(=O)CC[C@]4(C)[C@H]3CC[C@@]21C`, the Ratio in the series with K562/R7 was 1.

`CC(=O)[C@H]1CC[C@H]2[C@H]3[C@H]([C@H](O[C@H]4CCCCO4)C[C@]12C)[C@@]1(C)CCC(=O)C[C@@H]1C[C@H]3OC(=O)c1ccccc1`: the Ratio with K562/R7 came out at 2.3.

As to `CC(=O)[C@@]1(O[C@@H]2CCCCO2)CC[C@H]2[C@@H]3CC[C@@H]4CC(=O)CC[C@]4(C)[C@H]3CC[C@@]21C`, the Ratio in the series with K562/R7 came to 2.3.

Take `CC(=O)[C@H]1CC[C@H]2[C@H]3[C@H]([C@H](O)C[C@]12C)[C@@]1(C)CCC(=O)C[C@H]1C[C@H]3O`: the Ratio with K562/R7 came to 1.1.

For `CC(=O)[C@@]1(O[C@@H]2CCCCO2)CC[C@H]2[C@@H]3CCC4=CC(=O)CC[C@]4(C)[C@H]3CC[C@@]21C`, the Ratio in the series on K562/R7 is 2.4.

Take `CC(=O)[C@H]1CC[C@H]2[C@@H]3CC[C@H]4CC(=O)CC[C@]4(C)[C@H]3CC[C@]12C`: the Ratio in the series with K562/R7 is 1.

In the case of `CC(=O)[C@H]1CC[C@H]2[C@@H]3[C@H](OC4CCCCO4)C[C@@H]4CC(=O)CC[C@]4(C)[C@H]3CC[C@]12C` (mixture of isomers), in the series on K562/R7, the Ratio is 2.4.
